Published values collected from several papers.
Target: NUAK family SNF1-like kinase 2 (NUAK2, Homo sapiens, UniProt Q9H093)
Residues used in one study (Q9H093 1-628): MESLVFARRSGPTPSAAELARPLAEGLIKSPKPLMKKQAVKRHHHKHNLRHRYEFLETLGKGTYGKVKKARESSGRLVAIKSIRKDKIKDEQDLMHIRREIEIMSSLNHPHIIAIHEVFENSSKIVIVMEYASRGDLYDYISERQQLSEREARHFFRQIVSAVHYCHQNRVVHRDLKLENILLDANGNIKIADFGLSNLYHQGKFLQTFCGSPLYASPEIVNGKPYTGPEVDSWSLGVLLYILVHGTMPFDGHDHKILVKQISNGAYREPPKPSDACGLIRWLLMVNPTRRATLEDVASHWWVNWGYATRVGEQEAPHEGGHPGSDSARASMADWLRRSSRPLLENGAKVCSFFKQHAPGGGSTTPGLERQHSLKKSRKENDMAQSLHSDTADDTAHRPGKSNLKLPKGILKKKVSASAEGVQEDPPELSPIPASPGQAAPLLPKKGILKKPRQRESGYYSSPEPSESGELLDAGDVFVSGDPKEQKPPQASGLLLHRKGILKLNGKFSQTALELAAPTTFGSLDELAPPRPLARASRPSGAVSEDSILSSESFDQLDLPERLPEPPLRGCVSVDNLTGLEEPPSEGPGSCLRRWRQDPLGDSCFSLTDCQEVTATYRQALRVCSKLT

| Compound | test | setting | remaining binding [%] |
| --- | --- | --- | --- |
| F[C@@H]1CCN(c2nccc(-c3cnn4ncccc34)n2)C1 | binding | 1 µM | 88 |
| O=C(N1CCS(=O)(=O)CC1)N1C[C@H](c2ccc(OC(F)(F)F)cc2)C[C@H](c2nc(C3CC3)no2)C1 | cell-free assay, competition with immobilised ligand | 1 µM | 100 |
| COc1cnc(Nc2cccc(S(N)(=O)=O)c2)nc1N1CCN(c2ccccc2)CC1 | binding, competition with immobilised ligand | 1 µM | 62 |
| O=C(NCCCN1CCOCC1)c1ccc(Nc2nccc(-c3cc4ccccc4s3)n2)cc1 | binding, competition with immobilised ligand | 1 µM | 26 |
| c1cncc(-c2cccc(Nc3nccc(NC4CCCCC4)n3)c2)c1 | binding, competition with immobilised ligand | 10 µM | 17 |
| CCN1CCN(Cc2ccc(C(=O)Nc3ccc(C)c(Oc4ccc5c(c4)CC(=O)N5)c3)cc2C(F)(F)F)CC1 | binding, competition with immobilised ligand | 1 µM | 100 |
| O=C(NCC1CCOCC1)c1n[nH]cc1NC(=O)c1c(F)cccc1F | binding, competition with immobilised ligand | 1 µM | 70 |
| CCCCN(CCCC)C(=O)CN1C[C@@H](c2cc(OC)c3c(c2)OCO3)[C@H](C(=O)O)[C@H]1CC(C)(C)CCC | cell-free assay, competition with immobilised ligand | 1 µM | 100 |
| C[C@H]1CCN(c2nccc(-c3cnn4ncccc34)n2)C1 | binding | 1 µM | 79 |
| O=C(NCCCN1CCOCC1)c1ccc(Nc2ncc(Cl)c(-c3ccc(Cl)s3)n2)cc1 | binding, competition with immobilised ligand | 1 µM | 0.85 |
| N[C@H]1CCN(c2nccc(-c3cnn4ncccc34)n2)C1 | binding | 1 µM | 100 |
| CS(=O)(=O)NCC[C@H](NC(=O)c1cncc2c1cnn2-c1ccc(F)cc1)c1ccnc(S(C)(=O)=O)c1 | cell-free assay, competition with immobilised ligand | 1 µM | 100 |
| C[C@@H]1CN(c2ccc3ncc(-c4ccc5[nH]nc(C6CC6)c5c4)n3n2)C[C@H](C)O1 | binding, competition with immobilised ligand | 0.5 µM | 58 |
| CC1CCCN1c1nccc(-c2cnn3ncccc23)n1 (stereo not shown) | binding | 1 µM | 85 |
| Cn1cc(Cl)c2c(Oc3c(F)cc(Nc4cc(Cl)nc(N)n4)cc3F)ccnc21 | cell-free assay, competition with immobilised ligand | 0.1 µM | 85 |
| O=C(c1ccc(Nc2ncc(Cl)c(-c3ccc(Cl)s3)n2)cc1)N1CCC(N2CCCC2)CC1 | binding, competition with immobilised ligand | 1 µM | 0.4 |
| CNCc1ccccc1-c1csc([C@H](C)Nc2nc(C)nc3cc(OC)c(OC)cc23)c1 | cell-free assay, competition with immobilised ligand | 1 µM | 100 |
| FC(F)(F)Oc1cccc(-c2cnc3ccc(-c4ccncc4)nn23)c1 | binding, competition with immobilised ligand | 5 µM | 37 |
| c1cnn2ncc(-c3ccnc(N4CCC45COC5)n3)c2c1 | binding | 1 µM | 64 |
| CNC(=O)[C@@H]1CC[C@@H](n2c(-c3ccc4cnccc4c3)nc3ccc(C(=O)NCc4cccc(C(N)=O)c4)cc32)C1 | binding, competition with immobilised ligand | 1 µM | 100 |
| CN(C)c1nccc(-c2cnc3ncccn23)n1 | binding | 1 µM | 83 |
| COc1cccc(CNC(=O)c2nc3scc(COCc4ccc(C(=O)O)cc4)c3c(=O)[nH]2)c1 | cell-free assay, competition with immobilised ligand | 1 µM | 76.4 |
